Test results: ChEMBL document CHEMBL1134251, “Quinazolines as cyclin dependent kinase inhibitors” (Bioorg Med Chem Lett, 2001)

Tests used:
[1] = biological target: Cyclin-dependent kinase 4/cyclin D1 (Homo sapiens, UniProt P11802); assay: In vitro inhibitory activity against human cyclin dependent kinase (CDK4/D1); format: protein-complex assay
[2] = biological target: Cyclin-dependent kinase 2/cyclin E (Homo sapiens, UniProt P24941); assay: In vitro inhibitory activity against human cyclin dependent kinase (CDK2/E); format: protein-complex assay
[3] = tested on: HCT-116; assay: Inhibition SRB HCT 116 cancer cell proliferation; format: functional, cell-based; conditions: Homo sapiens
How it was run: (§1)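 Growth-inhibition assay in HCT 116 cancer cells, with IC50 as the read-out. AG1523 cells are normal human fibroblasts and were run under the same assay conditions as HCT 116.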

[4] = tested on: AG1523; assay: Inhibition of SRB AG1523 cancer cell proliferation; format: functional, cell-based; conditions: Homo sapiens, in the assay text read “normal human fibroblast cell” for “cancer cell”; how it was run: as §1
[5] = biological target: Cyclin-dependent kinase 4/cyclin D1 (Homo sapiens) (UniProt P11802+P24385); assay: Inhibition of human cyclin dependent kinase 4 (CDK4/D1) at 50 uM; format: protein-complex assay; set-up: scale not given: the % may be the effect or the level left
[6] = biological target: Cyclin-dependent kinase 2/cyclin A (Homo sapiens, UniProt P24941); assay: Inhibition of human cyclin dependent kinase 2 (CDK2/A); format: protein-complex assay
[7] = Inhibition of human cyclin dependent kinase 6 (CDK6/D2)
[8] = biological target: T1, Cyclin-dependent kinase 1/cyclin B (Homo sapiens, UniProt P06493); assay: Inhibition of human cyclin dependent kinase 1 (CDK1/B); format: protein-complex assay
[9] = biological target: T1, Cyclin-dependent kinase 1/cyclin B; assay: Inhibition of human cyclin dependent kinase 1 (CDC2/B); format: protein-complex assay

Sequence of Cyclin-dependent kinase 4/cyclin D1 (P11802 whole entry): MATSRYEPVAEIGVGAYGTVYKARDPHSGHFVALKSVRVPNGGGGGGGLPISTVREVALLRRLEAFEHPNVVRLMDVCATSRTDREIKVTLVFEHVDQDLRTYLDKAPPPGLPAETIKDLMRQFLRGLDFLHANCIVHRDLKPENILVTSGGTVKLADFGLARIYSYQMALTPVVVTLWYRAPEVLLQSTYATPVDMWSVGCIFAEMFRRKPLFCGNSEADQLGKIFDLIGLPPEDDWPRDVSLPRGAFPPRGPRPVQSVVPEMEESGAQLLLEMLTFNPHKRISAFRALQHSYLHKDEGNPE
Sequence of Cyclin-dependent kinase 4/cyclin D1 (P24385 whole entry, further chain): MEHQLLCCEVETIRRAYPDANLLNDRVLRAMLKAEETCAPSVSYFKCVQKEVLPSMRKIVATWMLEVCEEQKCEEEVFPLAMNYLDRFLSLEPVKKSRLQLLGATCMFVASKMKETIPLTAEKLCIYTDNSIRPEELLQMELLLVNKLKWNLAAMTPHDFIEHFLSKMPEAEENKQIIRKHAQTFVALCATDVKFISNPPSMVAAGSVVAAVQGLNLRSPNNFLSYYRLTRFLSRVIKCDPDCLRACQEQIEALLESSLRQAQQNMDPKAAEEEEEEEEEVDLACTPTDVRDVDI

IC50 [1]	IC50 [2]	Compound	also measured
> 2.5 µM	1.3 µM	CC(C)(C)Nc1nc(C(F)(F)F)nc2ccc(-c3cccc(C(N)=O)c3)cc12	–
14.3 µM	1.5 µM	CC(C)(C)Nc1nc(C(F)(F)F)nc2ccccc12	IC50 [3]: 20.6 µM; IC50 [4]: > 74 µM
3.55 µM	0.545 µM	CC(C)(C)Nc1nc(C(F)(F)F)nc2ccc(-c3ccsc3)cc12	IC50 [3]: 18.4 µM; IC50 [4]: > 28 µM
> 39 µM	15.6 µM	Fc1cccc(CNc2nc(C(F)(F)F)nc3ccccc23)c1	–
59 µM	6.8 µM	CC(Nc1nc(C(F)(F)F)nc2ccccc12)c1ccccc1 (stereo not drawn)	–
11 µM	0.7 µM	CC(C)(C)Nc1nc(C(F)(F)F)nc2ccc(-c3ccc(O)cc3)cc12	–
> 27 µM	10 µM	COc1ccc(-c2ccc3nc(C(F)(F)F)nc(NC(C)(C)C)c3c2)cc1	–
8.3 µM	–	CC(C)(C)Nc1nc(C(F)(F)F)nc2ccc(-c3cccnc3)cc12	–
11.9 µM	6.1 µM	CC(C)(C)Nc1nc(C(Cl)(Cl)Cl)nc2ccccc12	IC50 [3]: 25 µM; IC50 [6]: 25.8 µM; IC50 [9]: 23 µM
168 µM	> 5.8 µM	CCOC(=O)c1nc(NC(C)(C)C)c2ccccc2n1	–
> 84 µM	32.4 µM	OC1CCCN(c2nc(C(F)(F)F)nc3ccccc23)C1 (stereo not drawn)	–
> 19 µM	8.9 µM	Fc1cc(F)cc(CNc2nc(C(F)(F)F)nc3ccccc23)c1	–
> 3 µM	1.2 µM	CC(C)(C)Nc1nc(C(F)(F)F)nc2ccc(-c3ccco3)cc12	–
> 171 µM	> 34 µM	CC(C)(C)Nc1nc(Nc2ccccc2)nc2ccccc12	–

More lines, now with the values behind:

Compound	IC50 [1]	IC50 [2]	also measured
CC(C)(C)Nc1nc(C(F)(F)F)nc2ccc(-c3ccc(-c4cccnc4)cc3)cc12	8.3 µM	1.2 µM	–
CC(C)(C)Nc1nc(C(F)(F)F)nc2ccc(-c3cccs3)cc12	6.4 µM	1.18 µM	–
CC(C)(C)Nc1nc(C(F)(F)F)nc2ccc(-c3cccc(O)c3)cc12	12 µM	1 µM	–
CC(Nc1nc(C(F)(F)F)nc2ccccc12)c1ccc(F)cc1 (stereo not drawn)	–	16.5 µM	Activity [5]: 35%
CC(C)(C)Nc1nc(C(F)(F)F)nc2ccc(-c3ccccc3)cc12	7.7 µM	1.8 µM	–
CC(C)(CO)Nc1nc(C(F)(F)F)nc2ccccc12	15 µM	2.3 µM	–
CC(C)(C)Nc1nc(C(N)=O)nc2ccccc12	> 490 µM	164 µM	–
CC(C)(C)Nc1nc(C(F)(F)F)nc2ccc(-c3ccc(Cl)cc3)cc12	> 26 µM	2.6 µM	–
CC(C)(C)Nc1nc(C(F)(F)F)nc2ccc(-c3cccc(N)c3)cc12	> 2.1 µM	–	–
CC(C)(C)Nc1nc(C(F)(F)F)nc2ccc(-c3ccc(N)cc3)cc12	> 1.1 µM	1.1 µM	–
CC(C)(C)Nc1nc(C(F)(F)F)nc2ccc(C(F)(F)F)cc12	> 37 µM	0.79 µM	IC50 [3]: 18.6 µM; IC50 [6]: 2.05 µM; IC50 [4]: > 59 µM; IC50 [7]: 56 µM; IC50 [8]: > 0.74 µM
CC(C)(C)Nc1nc(C(F)(F)C(F)(F)F)nc2ccccc12	> 20 µM	11.9 µM	–
C[C@H](Nc1nc(C(F)(F)F)nc2ccccc12)c1ccccc1	–	31 µM	Activity [5]: 40%
COc1cccc(-c2ccc3nc(C(F)(F)F)nc(NC(C)(C)C)c3c2)c1	> 6.7 µM	3.3 µM	–
CC(C)S(=O)(=O)Nc1nc(C(F)(F)F)nc2ccccc12	> 157 µM	> 31 µM	–
CC(C)(C)Nc1nc(C(F)(F)F)nc2ccc(NC=O)cc12	14 µM	0.925 µM	IC50 [3]: 5.72 µM
C#CC(C)(C)Nc1nc(C(Cl)(Cl)Cl)nc2ccccc12	24 µM	13.5 µM	IC50 [3]: 15 µM; IC50 [8]: 35 µM
C[C@@H](Nc1nc(C(F)(F)F)nc2ccccc12)c1ccccc1	39 µM	3.2 µM	–
CC(C)(C)Nc1nc(-c2ccccc2)nc2ccccc12	> 361 µM	–	–
CC(C)(C)Nc1nc(C(=O)O)nc2ccccc12	> 408 µM	> 815 µM	–
COc1ccccc1-c1ccc2nc(C(F)(F)F)nc(NC(C)(C)C)c2c1	> 2.7 µM	1 µM	–
CCC(C)(C)Nc1nc(C(F)(F)F)nc2ccccc12	16.8 µM	1.4 µM	–
CC(C)(Nc1nc(C(F)(F)F)nc2ccccc12)c1ccccc1	> 151 µM	14 µM	–
OCC1CCCN1c1nc(C(F)(F)F)nc2ccccc12 (stereo not drawn)	63 µM	14.8 µM	–
CCCC(C)Nc1nc(C(F)(F)F)nc2ccccc12 (stereo not drawn)	119 µM	245 µM	–
CC(C)(C)Nc1ncnc2ccccc12	> 248 µM	> 50 µM	–
CC(C)(C)Nc1nc(C(F)(F)F)nc2ccc(O)cc12	18 µM	1.15 µM	IC50 [3]: 7.3 µM; IC50 [4]: > 18 µM
CC(C)(C)Nc1nc(C(F)(F)F)nc2ccc(-c3ccc(Cl)cc3Cl)cc12	> 2.4 µM	> 12 µM	–
